{
  "source": "ChEMBL document CHEMBL5303300",
  "about": "“EUbOPEN Chemogenomics Library - Multiplex” (2023)",
  "tested_on": "U2OS",
  "assay": "Multiplex assay against U2OS",
  "format": "toxicity, cell-based",
  "details": "human, number of replicates 2",
  "procedure,_shortened": "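Live cells were stained at seeding with Hoechst33342, BioTracker Green Microtubule Cytoskeleton Dye, MitoTracker Red and Annexin V Alexa Fluor 680. Following compound addition, they were imaged on a CQ1 microscope at 37°C and 5% CO2 and gated by CellPathfinder machine learning into Hoechst high-intensity objects or normal cells, with normal cells split into healthy, pyknosed or fragmented nuclei and pyknosed cells into mitotic or apoptotic. Tubulin, mitochondrial-mass and membrane-permeability phenotypes are per cents of healthy-nucleus cells.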",
  "key": {"[1]": {"details": "12 h, 1 µM, compound concentration 1 uM"}, "[2]": {"details": "12 h, 10 µM, compound concentration 10 uM"}, "[3]": {"details": "24 h, 1 µM, compound concentration 1 uM"}, "[4]": {"details": "24 h, 10 µM, compound concentration 10 uM"}, "[5]": {"details": "48 h, 1 µM, compound concentration 1 uM"}, "[6]": {"details": "48 h, 10 µM, compound concentration 10 uM"}},
  "note": "“And” between values parts separate entries of the source, which are not always exact repeats. Equal values may be shown once.",
  "data": [
    {"smiles": "CN1CCN(c2ccc(-n3cc(-c4ccncc4OCC4CCNCC4)cn3)cc2)CC1", "values": [
      {"measurement": "Population Apoptotic (%)", "setting": "[1]", "result": "100% and 71%"},
      {"measurement": "Population Healthy Nuclei (%)", "setting": "[1]", "result": "63% and 82%"},
      {"measurement": "Population Hoechst High Intensity Objects (%)", "setting": "[1]", "result": 0, "unit": "%"},
      {"measurement": "Population Membrane Permeable-Phenotype (%)", "setting": "[1]", "result": "6% and 1%"},
      {"measurement": "Population Mitochondria Different-Phenotype (%)", "setting": "[1]", "result": "3% and 2%"},
      {"measurement": "Population Normal (%)", "setting": "[1]", "result": 100, "unit": "%"},
      {"measurement": "Population Pyknosed Nuclei (%)", "setting": "[1]", "result": "2% and 10%"},
      {"measurement": "Population Tubulin-Different-Phenotype (%)", "setting": "[1]", "result": "75% and 77%"},
      {"measurement": "Population Apoptotic (%)", "setting": "[2]", "result": 80, "unit": "%"},
      {"measurement": "Population Healthy Nuclei (%)", "setting": "[2]", "result": "48% and 67%"},
      {"measurement": "Population Hoechst High Intensity Objects (%)", "setting": "[2]", "result": "1% and 0%"},
      {"measurement": "Population Membrane Permeable-Phenotype (%)", "setting": "[2]", "result": "0% and 5%"},
      {"measurement": "Population Mitochondria Different-Phenotype (%)", "setting": "[2]", "result": "7% and 16%"},
      {"measurement": "Population Mitotic Cells (%)", "setting": "[2]", "result": "20% and 19%"},
      {"measurement": "Population Normal (%)", "setting": "[2]", "result": "98% and 99%"},
      {"measurement": "Population Pyknosed Nuclei (%)", "setting": "[2]", "result": "17% and 22%"},
      {"measurement": "Population Tubulin-Different-Phenotype (%)", "setting": "[2]", "result": "21% and 36%"},
      {"measurement": "Population Apoptotic (%)", "setting": "[3]", "result": "100% and 78%"},
      {"measurement": "Population Healthy Nuclei (%)", "setting": "[3]", "result": "69% and 84%"},
      {"measurement": "Population Hoechst High Intensity Objects (%)", "setting": "[3]", "result": 0, "unit": "%"},
      {"measurement": "Population Membrane Permeable-Phenotype (%)", "setting": "[3]", "result": "4% and 1%"},
      {"measurement": "Population Mitochondria Different-Phenotype (%)", "setting": "[3]", "result": "2% and 1%"},
      {"measurement": "Population Mitotic Cells (%)", "setting": "[3]", "result": "0% and 21%"},
      {"measurement": "Population Normal (%)", "setting": "[3]", "result": 100, "unit": "%"},
      {"measurement": "Population Pyknosed Nuclei (%)", "setting": "[3]", "result": "3% and 11%"},
      {"measurement": "Population Tubulin-Different-Phenotype (%)", "setting": "[3]", "result": "72% and 85%"},
      {"measurement": "Population Apoptotic (%)", "setting": "[4]", "result": "76% and 88%"},
      {"measurement": "Population Fragmented Nuclei (%)", "setting": "[4]", "result": "34% and 12%"},
      {"measurement": "Population Healthy Nuclei (%)", "setting": "[4]", "result": "25% and 32%"},
      {"measurement": "Population Hoechst High Intensity Objects (%)", "setting": "[4]", "result": "1% and 0%"},
      {"measurement": "Population Membrane Permeable-Phenotype (%)", "setting": "[4]", "result": "6% and 8%"},
      {"measurement": "Population Mitochondria Different-Phenotype (%)", "setting": "[4]", "result": "18% and 26%"},
      {"measurement": "Population Mitotic Cells (%)", "setting": "[4]", "result": "24% and 11%"},
      {"measurement": "Population Normal (%)", "setting": "[4]", "result": "98% and 100%"},
      {"measurement": "Population Pyknosed Nuclei (%)", "setting": "[4]", "result": "39% and 55%"},
      {"measurement": "Population Tubulin-Different-Phenotype (%)", "setting": "[4]", "result": "31% and 48%"},
      {"measurement": "Population Apoptotic (%)", "setting": "[5]", "result": "54% and 86%"},
      {"measurement": "Population Healthy Nuclei (%)", "setting": "[5]", "result": "51% and 86%"},
      {"measurement": "Population Hoechst High Intensity Objects (%)", "setting": "[5]", "result": 0, "unit": "%"},
      {"measurement": "Population Membrane Permeable-Phenotype (%)", "setting": "[5]", "result": "5% and 0%"},
      {"measurement": "Population Mitochondria Different-Phenotype (%)", "setting": "[5]", "result": 1, "unit": "%"},
      {"measurement": "Population Normal (%)", "setting": "[5]", "result": 100, "unit": "%"},
      {"measurement": "Population Pyknosed Nuclei (%)", "setting": "[5]", "result": "10% and 9%"},
      {"measurement": "Population Tubulin-Different-Phenotype (%)", "setting": "[5]", "result": "78% and 88%"},
      {"measurement": "Population Apoptotic (%)", "setting": "[6]", "result": 90, "unit": "%"},
      {"measurement": "Population Healthy Nuclei (%)", "setting": "[6]", "result": "13% and 21%"},
      {"measurement": "Population Hoechst High Intensity Objects (%)", "setting": "[6]", "result": "0% and 1%"},
      {"measurement": "Population Membrane Permeable-Phenotype (%)", "setting": "[6]", "result": "55% and 60%"},
      {"measurement": "Population Mitochondria Different-Phenotype (%)", "setting": "[6]", "result": "55% and 60%"},
      {"measurement": "Population Mitotic Cells (%)", "setting": "[6]", "result": 9, "unit": "%"},
      {"measurement": "Population Normal (%)", "setting": "[6]", "result": "100% and 98%"},
      {"measurement": "Population Pyknosed Nuclei (%)", "setting": "[6]", "result": "44% and 69%"},
      {"measurement": "Population Tubulin-Different-Phenotype (%)", "setting": "[6]", "result": "88% and 65%"},
      {"measurement": "Total Cell Count", "setting": "[6]", "result": "69 and 181"}
    ]}
  ]
}
